Assay results reported in ChEMBL document CHEMBL5247575 (J Med Chem, 2018).
Converted amounts (≈) assume the structure as drawn.

How the values were obtained:
Type in all cases: functional
Klebsiella pneumoniae [1] = test: Antibacterial activity against Klebsiella pneumoniae CAV 1636 producing OXA-181 by broth microdilution method
Pseudomonas aeruginosa [2] = test: Antibacterial activity against Pseudomonas aeruginosa 839 by broth microdilution method
Escherichia coli [3] = test: Synergistic antibacterial activity against Escherichia coli DH10B transfected with pBC SK (-) OXA-48 assessed as cefepime MIC at 4 ug/ml by broth microdilution method; settings: dose 4 µg/ml
Outline: (§1)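 Broth microdilution per CLSI guidelines, using custom frozen panels. […] Each partner drug was also tested alone. MICs were run in triplicate and the modal value is reported.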

Klebsiella pneumoniae [4] = test: Synergistic antibacterial activity against Klebsiella pneumoniae 660/1568 producing KPC-3 assessed as cefepime MIC at 4 ug/ml by broth microdilution method; settings: dose 4 µg/ml; outline: as §1
Klebsiella pneumoniae [5] = test: Synergistic antibacterial activity against Klebsiella pneumoniae 729/1679 producing KPC-3 assessed as cefepime MIC at 4 ug/ml by broth microdilution method; settings: dose 4 µg/ml; outline: as §1
Klebsiella pneumoniae [6] = test: Synergistic antibacterial activity against Klebsiella pneumoniae 1108/1989 producing KPC-3 assessed as cefepime MIC at 4 ug/ml by broth microdilution method; settings: dose 4 µg/ml; outline: as §1
Klebsiella pneumoniae [7] = test: Synergistic antibacterial activity against Klebsiella pneumoniae 11978 producing OXA-48 assessed as cefepime MIC at 4 ug/ml by broth microdilution method; settings: dose 4 µg/ml; outline: as §1
Acinetobacter baumannii [8] = test: Synergistic antibacterial activity against Acinetobacter baumannii PR319 producing OXA-23/24/40 assessed as cefepime MIC at 4 ug/ml by broth microdilution method; settings: dose 4 µg/ml
Acinetobacter baumannii [9] = test: Synergistic antibacterial activity against Acinetobacter baumannii PR381 producing OXA-24/40 assessed as cefepime MIC at 4 ug/ml by broth microdilution method; settings: dose 4 µg/ml
Acinetobacter baumannii [10] = test: Synergistic antibacterial activity against Acinetobacter baumannii PR448 producing OXA-23 assessed as cefepime MIC at 4 ug/ml by broth microdilution method; settings: dose 4 µg/ml
Acinetobacter baumannii [11] = test: Synergistic antibacterial activity against Acinetobacter baumannii PR474 producing OXA-23/24/40 assessed as cefepime MIC at 4 ug/ml by broth microdilution method; settings: dose 4 µg/ml
Escherichia coli [12] = test: Synergistic antibacterial activity against Escherichia coli DH10B transfected with pBC SK (-) OXA-48 assessed as cefepime MIC at 8 ug/ml by broth microdilution method; settings: dose 8 µg/ml; outline: as §1
Acinetobacter baumannii [13] = test: Synergistic antibacterial activity against ADC deleted Acinetobacter baumannii assessed as cefepime MIC at 8 ug/ml by broth microdilution method; settings: dose 8 µg/ml
Klebsiella pneumoniae [14] = test: Synergistic antibacterial activity against Klebsiella pneumoniae 660/1568 producing KPC-3 assessed as cefepime MIC at 8 ug/ml by broth microdilution method; settings: dose 8 µg/ml; outline: as §1
Klebsiella pneumoniae [15] = test: Synergistic antibacterial activity against Klebsiella pneumoniae 935/1884 producing KPC-3 assessed as cefepime MIC at 8 ug/ml by broth microdilution method; settings: dose 8 µg/ml
Klebsiella pneumoniae [16] = test: Synergistic antibacterial activity against Klebsiella pneumoniae 1398/2291 producing KPC-3 assessed as cefepime MIC at 8 ug/ml by broth microdilution method; settings: dose 8 µg/ml; outline: as §1
Klebsiella pneumoniae [17] = test: Synergistic antibacterial activity against Klebsiella pneumoniae 761/1723 producing KPC-3 assessed as cefepime MIC at 8 ug/ml by broth microdilution method; settings: dose 8 µg/ml; outline: as §1
Klebsiella pneumoniae [18] = test: Synergistic antibacterial activity against Klebsiella pneumoniae 972/1910 producing KPC-3 assessed as cefepime MIC at 8 ug/ml by broth microdilution method; settings: dose 8 µg/ml
Klebsiella pneumoniae [19] = test: Synergistic antibacterial activity against Klebsiella pneumoniae jefferson 1773 producing OXA-181 assessed as cefepime MIC at 8 ug/ml by broth microdilution method; settings: dose 8 µg/ml
Klebsiella pneumoniae [20] = test: Synergistic antibacterial activity against Klebsiella pneumoniae jefferson 1775 producing OXA-48 assessed as cefepime MIC at 8 ug/ml by broth microdilution method; settings: dose 8 µg/ml
Acinetobacter baumannii [21] = test: Synergistic antibacterial activity against Acinetobacter baumannii PR363 producing OXA-23 assessed as cefepime MIC at 8 ug/ml by broth microdilution method; settings: dose 8 µg/ml
Acinetobacter baumannii [22] = test: Synergistic antibacterial activity against Acinetobacter baumannii PR420 producing OXA-23/24/40 assessed as cefepime MIC at 8 ug/ml by broth microdilution method; settings: dose 8 µg/ml
Escherichia coli [23] = test: Synergistic antibacterial activity against Escherichia coli DH10B assessed as meropenem MIC at 4 ug/ml by broth microdilution method; settings: dose 4 µg/ml
Klebsiella pneumoniae [24] = test: Synergistic antibacterial activity against Klebsiella pneumoniae 776/1742 producing KPC-2 assessed as meropenem MIC at 4 ug/ml by broth microdilution method; settings: dose 4 µg/ml
Klebsiella pneumoniae [25] = test: Synergistic antibacterial activity against Klebsiella pneumoniae 977/1916 producing KPC-3 assessed as meropenem MIC at 4 ug/ml by broth microdilution method; settings: dose 4 µg/ml
Klebsiella pneumoniae [26] = test: Synergistic antibacterial activity against Klebsiella pneumoniae CAV 1543 producing OXA-48 assessed as meropenem MIC at 4 ug/ml by broth microdilution method; settings: dose 4 µg/ml
Pseudomonas aeruginosa [27] = test: Synergistic antibacterial activity against Pseudomonas aeruginosa CL232 assessed as meropenem MIC at 4 ug/ml by broth microdilution method; settings: dose 4 µg/ml
Pseudomonas aeruginosa [28] = test: Synergistic antibacterial activity against Pseudomonas aeruginosa 839 assessed as meropenem MIC at 4 ug/ml by broth microdilution method; settings: dose 4 µg/ml
Acinetobacter baumannii [29] = test: Synergistic antibacterial activity against Acinetobacter baumannii PR474 producing OXA-23/24/40 assessed as meropenem MIC at 4 ug/ml by broth microdilution method; settings: dose 4 µg/ml
Acinetobacter baumannii [30] = test: Synergistic antibacterial activity against ADC deleted Acinetobacter baumannii assessed as meropenem MIC at 8 ug/ml by broth microdilution method; settings: dose 8 µg/ml
Klebsiella pneumoniae [31] = test: Synergistic antibacterial activity against Klebsiella pneumoniae 729/1679 producing KPC-3 assessed as meropenem MIC at 8 ug/ml by broth microdilution method; settings: dose 8 µg/ml; outline: as §1
Klebsiella pneumoniae [32] = test: Synergistic antibacterial activity against Klebsiella pneumoniae 776/1742 producing KPC-2 assessed as meropenem MIC at 8 ug/ml by broth microdilution method; settings: dose 8 µg/ml
Klebsiella pneumoniae [33] = test: Synergistic antibacterial activity against Klebsiella pneumoniae 977/1916 producing KPC-3 assessed as meropenem MIC at 8 ug/ml by broth microdilution method; settings: dose 8 µg/ml
Klebsiella pneumoniae [34] = test: Synergistic antibacterial activity against Klebsiella pneumoniae 1084/1957 producing KPC-3 assessed as meropenem MIC at 8 ug/ml by broth microdilution method; settings: dose 8 µg/ml; outline: as §1
Klebsiella pneumoniae [35] = test: Synergistic antibacterial activity against Klebsiella pneumoniae 11978 producing OXA-48 assessed as meropenem MIC at 8 ug/ml by broth microdilution method; settings: dose 8 µg/ml; outline: as §1
Pseudomonas aeruginosa [36] = test: Synergistic antibacterial activity against Pseudomonas aeruginosa 715 assessed as meropenem MIC at 8 ug/ml by broth microdilution method; settings: dose 8 µg/ml
Acinetobacter baumannii [37] = test: Synergistic antibacterial activity against Acinetobacter baumannii PR440 producing OXA-23/24/40 assessed as meropenem MIC at 8 ug/ml by broth microdilution method; settings: dose 8 µg/ml

`O=C(NNC(=O)[C@@H]1CC[C@@H]2CN1C(=O)N2OS(=O)(=O)O)[C@@H]1CCCNC1` [ZIDEBACTAM] gave an MIC (Klebsiella pneumoniae [1]) greater than 16 µg/mL, an MIC (Pseudomonas aeruginosa [2]) of 8 µg/mL (≈ 20.4 µM) and an MIC (Escherichia coli [3]) of no more than 0.12 µg/mL. The MIC (Klebsiella pneumoniae [4]) was no more than 0.12 µg/mL, the MIC (Klebsiella pneumoniae [5]) was no more than 0.12 µg/mL and the MIC (Klebsiella pneumoniae [6]) was no more than 0.12 µg/mL. For the same compound, the MIC (Klebsiella pneumoniae [7]) was no more than 0.12 µg/mL, the MIC (Acinetobacter baumannii [8]) was greater than 16 µg/mL and the MIC (Acinetobacter baumannii [9]) was 16 µg/mL. For the same compound, the MIC (Acinetobacter baumannii [10]) was 4 µg/mL, the MIC (Acinetobacter baumannii [11]) was 8 µg/mL and the MIC (Escherichia coli [12]) was no more than 0.12 µg/mL. The MIC (Acinetobacter baumannii [13]) was 0.5 µg/mL, the MIC (Klebsiella pneumoniae [14]) was no more than 0.12 µg/mL and the MIC (Klebsiella pneumoniae [15]) was no more than 0.12 µg/mL. The MIC (Klebsiella pneumoniae [16]) was no more than 0.12 µg/mL, the MIC (Klebsiella pneumoniae [17]) was no more than 0.12 µg/mL and the MIC (Klebsiella pneumoniae [18]) was no more than 0.12 µg/mL. The MIC (Klebsiella pneumoniae [19]) was no more than 0.12 µg/mL, the MIC (Klebsiella pneumoniae [20]) was no more than 0.12 µg/mL and the MIC (Acinetobacter baumannii [21]) was 8 µg/mL. For the same compound, the MIC (Acinetobacter baumannii [22]) was greater than 16 µg/mL, the MIC (Escherichia coli [23]) was no more than 0.12 µg/mL and the MIC (Klebsiella pneumoniae [24]) was no more than 0.12 µg/mL. For the same compound, the MIC (Klebsiella pneumoniae [25]) was no more than 0.12 µg/mL, the MIC (Klebsiella pneumoniae [26]) was no more than 0.12 µg/mL and the MIC (Pseudomonas aeruginosa [27]) was greater than 16 µg/mL. It also gave an MIC (Pseudomonas aeruginosa [28]) of 0.5 µg/mL, an MIC (Acinetobacter baumannii [29]) greater than 16 µg/mL and an MIC (Acinetobacter baumannii [30]) of no more than 0.12 µg/mL. The MIC (Klebsiella pneumoniae [31]) was no more than 0.12 µg/mL, the MIC (Klebsiella pneumoniae [32]) was no more than 0.12 µg/mL and the MIC (Klebsiella pneumoniae [33]) was no more than 0.12 µg/mL. For the same compound, the MIC (Klebsiella pneumoniae [34]) was no more than 0.12 µg/mL, the MIC (Klebsiella pneumoniae [35]) was no more than 0.12 µg/mL and the MIC (Pseudomonas aeruginosa [36]) was 8 µg/mL. For the same compound, the MIC (Acinetobacter baumannii [37]) was greater than 16 µg/mL.
